Data from ChEMBL document CHEMBL2331340, “Novel antitumor indolizino[6,7-b]indoles with multiple modes of action: DNA cross-linking and topoisomerase I and II inhibition” (J Med Chem, 2013).
Active and inactive are the calls of the source. The rule behind the calls is not given here.

Experiments:
[1] = system: CCRF-CEM; assay: Cytotoxicity against human CCRF-CEM cells after 72 hrs by XTT assay; format: functional, cell-based
Outline: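 CCRF-CEM T-ALL cells incubated with compound for 72 h. XTT with phenazine methosulfate then added for 6 h at 37 °C, absorbance read at 450 and 630 nm. IC50 from six or seven concentrations by median-effect analysis; mean ± STDEV, n = 3.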

[2] = system: MES-SA; assay: Resistance factor, ratio of IC50 for human MES-SA/Dx5 cells to IC50 for human MES-SA cells; format: functional
[3] = Cytotoxicity against human MES-SA/Dx5 cells after 72 hrs by Presto Blue assay; format: functional, cell-based; conditions: MES-SA/Dx5, 72 h
Outline: (§1)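 MES-SA and doxorubicin-resistant MES-SA/dx5 cells exposed for 72 h, then PrestoBlue added for 3 h at 37 °C, absorbance read at 570 and 600 nm. IC50 by median-effect analysis of six or seven concentrations; mean ± STDEV of three to six independent experiments.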

[4] = Cytotoxicity against human MES-SA cells after 72 hrs by Presto Blue assay; format: functional, cell-based; outline: as §1
[5] = system: PC-3; assay: Cytotoxicity against human PC3 cells after 72 hrs by Alamar blue assay; format: functional, cell-based; conditions: PC-3, 72 h
Outline: (§2)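 Cells exposed to compound for 72 h, then Alamar blue added with a further 10−12 h at 37 °C and a spectrophotometric read. IC50 from six or seven concentrations by median-effect analysis; mean ± STDEV, n = 3. CL141T is a line derived from a patient lung tumor passaged as a SCID mouse xenograft.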

[6] = Cytotoxicity against human CL141T cells after 72 hrs by Alamar blue assay; format: functional, cell-based; outline: as §2
[7] = system: HCT-116; assay: Cytotoxicity against human HCT116 cells after 72 hrs by Alamar blue assay; format: functional, cell-based; conditions: HCT-116, 72 h; outline: as §2
[8] = Cytotoxicity against human OECM1 cells after 72 hrs by Alamar blue assay; format: functional, cell-based; conditions: OECM1, 72 h; outline: as §2
[9] = Cytotoxicity against human H460 cells after 72 hrs by Alamar blue assay; format: functional, cell-based; conditions: NCI-H460, 72 h; outline: as §2
[10] = system: MX1; assay: Cytotoxicity against human MX1 cells after 72 hrs by SRB assay; format: functional, cell-based; conditions: MX1, 72 h
[11] = Resistance factor, ratio of IC50 for human KB-VIN10 cells to IC50 for human KB cells; format: functional
[12] = system: KB; assay: Cytotoxicity against human KB cells after 72 hrs by Alamar blue assay
[13] = Cytotoxicity against human KB-VIN10 cells after 72 hrs by Alamar blue assay; conditions: KB-VIN10, 72 h
[14] = system: HT-29; assay: Cytotoxicity against human HT-29 cells after 72 hrs by Alamar blue assay; format: functional, cell-based; conditions: HT-29, 72 h; outline: as §2
[15] = system: A549; assay: Cytotoxicity against human A549 cells after 72 hrs by Alamar blue assay; format: functional, cell-based; conditions: A549, 72 h; outline: as §2
[16] = system: Escherichia coli; assay: Induction of Escherichia coli pEGFP-N1 DNA interstrand cross-linking at 1 to 10 uM after 2 hrs by alkaline agarose gel shift assay
Outline: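 Plasmid pEGFP-N1 DNA (1500 ng) incubated with compound at 1, 5 and 10 μM in 3 mM NaCl/1 mM sodium phosphate pH 7.4/1 mM EDTA, 2 h at 37 °C. DNA then BamHI-linearized, EtOH-precipitated, denatured in 0.5 N NaOH/10 mM EDTA, run on 0.8% alkaline agarose at 4 °C (18 V, 22 h), stained with ethidium bromide.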

[17] = Cytotoxicity against human HEL299 cells; format: cell-based; conditions: HEL 299

Row | Structure (SMILES) | IC50 [1] | IC50 [5] | IC50 [6] | IC50 [7] | IC50 [8] | further results
1 | CC(C)NC(=O)OCc1c(COC(=O)NC(C)C)c(-c2ccc(F)c(Cl)c2)n2c1Cc1c(n(C)c3ccccc13)C2 | 1.91 µM |  |  |  |  | 
2 | Cn1c2c(c3ccccc31)Cc1c(CO)c(CO)c(-c3ccc(F)cc3)n1C2 | 1.46 µM |  |  |  |  | 
3 | COc1ccc(-c2c(CO)c(CO)c3n2Cc2c(c4ccccc4n2C)C3)cc1 | 1.3 µM |  |  |  |  | 
4 | Cn1c2c(c3ccccc31)Cc1c(CO)c(CO)c(-c3ccc(F)c(Cl)c3)n1C2 | 14.4 µM |  |  |  |  | 
5 | COc1cccc2c1C(=O)c1c(O)c3c(c(O)c1C2=O)C[C@@](O)(C(=O)CO)C[C@@H]3O[C@H]1C[C@H](N)[C@H](O)[C@H](C)O1 [DOXORUBICIN] |  |  |  |  |  | Ratio IC50 [2]: 60.52; IC50 [3]: 2.3 µM; IC50 [4]: 0.038 µM
6 | CCNC(=O)OCc1c(COC(=O)NCC)c2n(c1CC)Cc1c(c3ccccc3n1C)C2 | 0.16 µM | 5 µM | 2.85 µM | 1.8 µM | 3.9 µM | 
7 | CCNC(=O)OCc1c(COC(=O)NCC)c(-c2ccc(F)c(F)c2)n2c1Cc1c(n(C)c3ccccc13)C2 | 0.13 µM | 6.76 µM | 9.61 µM |  | 14.4 µM | IC50 [9]: 18.9 µM
8 | CCNC(=O)OCc1c(COC(=O)NCC)c2n(c1C)Cc1c(c3ccccc3n1Cc1ccccc1)C2 | 0.14 µM | 5.05 µM |  | 3.84 µM | 5.42 µM | IC50 [9]: 8.31 µM
9 | CCNC(=O)OCc1c(COC(=O)NCC)c(-c2ccc(OC)c(OC)c2)n2c1Cc1c(n(C)c3ccccc13)C2 | 0.3 µM | 8.03 µM | 11.2 µM |  | 5.29 µM | 
10 | CCNC(=O)OCc1c(COC(=O)NCC)c(-c2ccc(F)c(Cl)c2)n2c1Cc1c(n(C)c3ccccc13)C2 | 1.8 µM |  |  |  |  | 
11 | CC(C)NC(=O)OCc1c(COC(=O)NC(C)C)c(-c2ccc(Cl)cc2)n2c1Cc1c(n(C)c3ccccc13)C2 | 0.44 µM | 13.1 µM | 14 µM | 9.28 µM | 12.7 µM | IC50 [10]: 12.4 µM
12 | COc1ccc(-c2c(CO)c(CO)c3n2Cc2c(c4ccccc4n2C)C3)cc1OC | 0.96 µM | 37.9 µM | 33.1 µM |  | 37.2 µM | 
13 | COc1ccc(-c2c(COC(=O)NC(C)C)c(COC(=O)NC(C)C)c3n2Cc2c(c4ccccc4n2C)C3)cc1 | 0.12 µM | 6.84 µM | 4 µM | 5.93 µM | 4.17 µM | IC50 [9]: 9.52 µM
14 | Cn1c2c(c3ccccc31)Cc1c(CO)c(CO)c(-c3ccc(F)c(F)c3)n1C2 | 7.94 µM |  |  |  |  | 
15 | CCNC(=O)OCc1c(COC(=O)NCC)c(-c2ccc(OC)cc2)n2c1Cc1c(n(C)c3ccccc13)C2 | 0.1 µM | 8.3 µM | 8.13 µM | 7.1 µM | 6.15 µM | 
16 | CCNC(=O)OCc1c(COC(=O)NCC)c(-c2ccc(Cl)cc2)n2c1Cc1c(n(C)c3ccccc13)C2 | 0.35 µM | 4.95 µM | 7.88 µM | 1.17 µM | 9.01 µM | IC50 [10]: 1.83 µM
17 | CCNC(=O)OCc1c(COC(=O)NCC)c(-c2cc(OC)c(OC)c(OC)c2)n2c1Cc1c(n(C)c3ccccc13)C2 | 0.62 µM |  |  |  |  | 

Row | Structure (SMILES) | IC50 [1] | IC50 [5] | IC50 [6] | IC50 [7] | IC50 [8] | further results
18 | CC[C@]1(O)C[C@H]2CN(CCc3c([nH]c4ccccc34)[C@@](C(=O)OC)(c3cc4c(cc3OC)N(C=O)[C@H]3[C@@](O)(C(=O)OC)[C@H](OC(C)=O)[C@]5(CC)C=CCN6CC[C@]43[C@@H]65)C2)C1 [VINCRISTINE] |  |  |  |  |  | Ratio IC50 [11]: 143.7; IC50 [12]: 0.00211 µM; IC50 [13]: 0.303 µM
19 | CCc1c(COC(=O)NC(C)C)c(COC(=O)NC(C)C)c2n1Cc1c(c3ccccc3n1C)C2 | 0.16 µM | 2.1 µM | 2.66 µM | 2.22 µM | 2.02 µM | 
20 | Cn1c2c(c3ccccc31)Cc1c(CO)c(CO)c(-c3ccc(Cl)cc3)n1C2 | 4.58 µM | 12.9 µM | 23.8 µM | 17.5 µM | 17.2 µM | IC50 [10]: 11.3 µM
21 | COc1cc(-c2c(CO)c(CO)c3n2Cc2c(c4ccccc4n2C)C3)cc(OC)c1OC | 4.45 µM |  |  |  |  | 
22 | Cc1c(COC(=O)NC(C)C)c(COC(=O)NC(C)C)c2n1Cc1c(c3ccccc3n1Cc1ccccc1)C2 | 0.1 µM | 4.18 µM | 4.66 µM | 3.92 µM | 4.2 µM | IC50 [9]: 7.26 µM
23 | CCNC(=O)OCc1c(COC(=O)NCC)c(-c2ccccc2)n2c1Cc1c(n(C)c3ccccc13)C2 | 0.23 µM | 9.13 µM | 10.5 µM |  | 5.19 µM | 
24 | CC(C)NC(=O)OCc1c(COC(=O)NC(C)C)c(-c2ccc(F)c(F)c2)n2c1Cc1c(n(C)c3ccccc13)C2 | 0.44 µM | 34.2 µM | 18.3 µM |  | 15.2 µM | 
25 | CCn1c2c(c3ccccc31)Cc1c(COC(=O)NC(C)C)c(COC(=O)NC(C)C)c(C)n1C2 | 0.14 µM | 3.28 µM | 1.88 µM | 2.2 µM | 2.27 µM | IC50 [14]: 6.36 µM; IC50 [15]: 2.64 µM
26 | CCNC(=O)OCc1c(COC(=O)NCC)c2n(c1C)Cc1c(c3ccccc3n1CC)C2 | 0.14 µM | 4.61 µM | 1.4 µM | 3.22 µM | 4.9 µM | Activity [16]: Active; IC50 [9]: 5.14 µM
27 | COc1cc(-c2c(COC(=O)NC(C)C)c(COC(=O)NC(C)C)c3n2Cc2c(c4ccccc4n2C)C3)cc(OC)c1OC | 0.95 µM |  |  |  |  | 
28 | CCc1c(CO)c(CO)c2n1Cc1c(c3ccccc3n1C)C2 | 0.2 µM | 3.32 µM | 1.32 µM |  | 2.11 µM | Ratio IC50 [2]: 0.61; Ratio IC50 [11]: 0.79; IC50 [3]: 0.47 µM; IC50 [4]: 0.77 µM; IC50 [17]: 4.24 µM; IC50 [14]: 8.56 µM; IC50 [15]: 3.15 µM; IC50 [12]: 1.97 µM; IC50 [13]: 1.56 µM
29 | COc1ccc(-c2c(COC(=O)NC(C)C)c(COC(=O)NC(C)C)c3n2Cc2c(c4ccccc4n2C)C3)cc1OC | 0.3 µM |  |  |  |  | 
30 | CCNC(=O)OCc1c(COC(=O)NCC)c(-c2ccc(F)cc2)n2c1Cc1c(n(C)c3ccccc13)C2 | 0.39 µM | 14.6 µM | 12.4 µM |  | 8.6 µM | 
31 | Cc1c(CO)c(CO)c2n1Cc1c(c3ccccc3n1Cc1ccccc1)C2 | 0.29 µM | 4.52 µM | 2.76 µM |  | 4.17 µM | 
32 | CC(C)NC(=O)OCc1c(COC(=O)NC(C)C)c(-c2ccccc2)n2c1Cc1c(n(C)c3ccccc13)C2 | 0.13 µM | 7.84 µM | 9.6 µM |  | 4.87 µM | IC50 [9]: 4.72 µM
33 | Cc1c(COC(=O)NC(C)C)c(COC(=O)NC(C)C)c2n1Cc1c(c3ccccc3n1C)C2 | 0.03 µM | 3.03 µM | 2.43 µM | 1.26 µM | 1.45 µM | IC50 [10]: 0.25 µM; IC50 [14]: 10.8 µM; IC50 [15]: 3.81 µM
34 | Cn1c2c(c3ccccc31)Cc1c(CO)c(CO)c(-c3ccccc3)n1C2 | 1.17 µM |  |  |  |  | 
